The values that follow come from ChEMBL document CHEMBL4316661, “Securinega Alkaloids from the Twigs of Securinega suffruticosa and Their Biological Activities” (J Nat Prod, 2019).

Series [1] concerns A549. The series is described as follows: Cytotoxicity against human A549 cells after 48 hrs by SRB assay. Format: cell-based. As to conditions: A549, 48 h.
The subject of series [2] is SK-OV-3. Nature of the series: Cytotoxicity against human SKOV3 cells after 48 hrs by SRB assay. In kind it is cell-based. As to conditions: SK-OV-3, 48 h. Background: In SRB staining, fixed cells bind dye roughly in proportion to their protein.
Series [3] relates to SK-MEL-2. Nature of the series: Cytotoxicity against human SK-MEL-2 cells after 48 hrs by SRB assay. In kind it is cell-based. As to conditions: SK-MEL-2, 48 h.
Series [4] concerns HCT-15. Nature of the series: Cytotoxicity against human HCT15 cells after 48 hrs by SRB assay. Format: cell-based. As to conditions: HCT-15, 48 h.
Series [5] deals with BV-2. The series is described as follows: Antiinflammatory activity in mouse BV2 cells assessed as inhibition of LPS-induced nitrite production after 24 hrs by Griess assay. In kind it is functional, cell-based. The following applies: BV-2, 24 h. The gist of the method:
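LPS-activated murine microglial BV-2 cells. IC50 taken as the concentration (μM) giving 50% inhibition of NO production. Means of three independent experiments, as means ± SD.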
For orientation: The Griess reaction detects nitrite, a stable product of nitric oxide.

Series [6] can be described thus: (§1) Cytotoxicity against mouse BV2 cells assessed as cell viability at 20 uM after 24 hrs by MTT assay relative to control. In kind it is cell-based, BV-2. As to conditions: BV2 cells, read-out: Activity. The gist of the method:
(§2)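 BV-2 microglia exposed to 20 μM of each compound. Viability read by MTT and given as a percentage. Means ± SD of three independent experiments.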

Series [7] relates to C6. Nature of the series: Neuroprotective activity in rat C6 cells assessed as NGF secretion at 20 uM after 24 hrs by ELISA relative to control. Format: functional. The gist of the method:
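C6 cells given 20 μM of each compound for 24 h. NGF secreted into the C6-conditioned medium quantified by ELISA, as a percentage of the untreated control (set at 100%). Means ± SD of three independent experiments.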
On the technique in general: In an ELISA, binding on a coated surface is turned into a signal by an enzyme label.

Series [8] is described as follows: Cytotoxicity against rat C6 cells assessed as cell viability at 20 uM after 24 hrs by MTT assay relative to control. As to conditions: read-out: Activity. In kind it is cell-based. The method in brief: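 C6 cells treated with 20 μM of each compound. Viability determined by MTT assay and expressed as a percentage. Means ± SD of three independent experiments.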

Series [9] has as its system BV-2. The description is as §1. Format: cell-based. As to conditions: bv-2, 24 h, 20 µM. The method in brief:
as §2

As a reminder, the IC50 is the concentration needed to halve the response being measured.

`CO[C@H]1CCN2[C@@H]3C=CC4=CC(=O)O[C@]4(C3)[C@H]2C1`: the IC50 in series [1] is over 10 µM; in series [2], over 10 µM; in series [3], over 10 µM; in series [4], over 10 µM; in series [5], 7.7 µM. Further, the viability at 24 h, 20 µM in [6] was determined as 108%.
With `O=C1C=C2C=CCC[C@]2(c2ccccn2)O1`, the 50% inhibitory concentration (IC50) in series [1], in series [2], in series [3] and in series [4] was over 10 µM in each case.
For the compound `CO[C@H]1CCN2O[C@]34C=C[C@H](O)C[C@]3(OC(=O)C4)[C@@H]2C1`, the half-maximal inhibitory concentration (IC50) in series [1], in series [2], in [3] and in series [4] was over 10 µM throughout.
With `O=C1C=C2C=C[C@H](O)C[C@@H]2O1`, the IC50 in series [1], in series [2], in [3] and in [4] was over 10 µM each time.
Take `O=C1C=C2C=C[C@H](O)C[C@]2(c2ccccn2)O1`: the IC50 in [1], in series [2], in [3] and in series [4] was over 10 µM throughout.
In the case of `CNC(=N)NCCC[C@H](N)C(=O)O` [TILARGININE], in series [6], the viability at 24 h, 20 µM turned out to be 99.7%.
Turning to `O=C1C=C2C=C[C@@H]3C[C@@]2(O1)[C@@H]1CCC(=O)C(=O)N31`, the IC50 in [1], in [2], in series [3] and in [4] was over 10 µM each time. For the same compound, the Activity in series [7] turned out to be 172.7%. For the same compound, the viability at 24 h, 20 µM in [8] was found to be 101%.
`CCCCC/C=C/C(=O)CCc1ccc(O)c(OC)c1` [SHOGAOL]: in [7], the Activity is reported as 138.7%. For the same compound, the viability at 24 h, 20 µM in [8] stood at 112%.
For `O=C1C=C2C=C[C@H]3C[C@@]2(O1)[C@@H]1C[C@@H](O)CCN1O3`, the IC50 in series [1], in series [2], in series [3] and in series [4] was over 10 µM each time.
In the case of `O=C1C=C2C=C[C@@H]3C[C@@]2(O1)[C@@]1(O)[C@H]2O[C@H]2CCN31`, the IC50 in [1] is 6.8 µM; in [2], 3.4 µM; in [3], 1.9 µM; in [4], 1.5 µM. Moreover, the Activity result in [9] was “Toxic”.
In the case of `O=C1C=C2C=C[C@@H]3C[C@@]2(O1)[C@@H]1[C@H]2O[C@H]2CCN31`, the IC50 is over 10 µM in [1]; over 10 µM in [2]; over 10 µM in series [3]; over 10 µM in series [4]; 12.6 µM in series [5]. In addition, the viability at 24 h, 20 µM in series [6] came out at 92.8%; in series [8], 101%. Moreover, the Activity in series [7] is 145.3%.
Consider `CO[C@H]1CCN2O[C@H]3C=CC[C@@]4(OC(=O)C=C34)[C@@H]2C1`, for which the IC50 in series [1], in [2], in [3] and in series [4] was over 10 µM in each case.
For `CO[C@H]1CCN2[C@@H]3C=CC4=CC(=O)O[C@]4(C3)[C@@H]2C1`, the IC50 was over 10 µM in [1]; over 10 µM in series [2]; over 10 µM in series [3]; over 10 µM in series [4]; 31.5 µM in [5]. The viability at 24 h, 20 µM in series [6] turned out to be 88.7%.
As to `COc1cc([C@@H]2c3cc4c(cc3[C@@H](O[C@@H]3O[C@@H]5CO[C@@H](C)O[C@H]5[C@H](O)[C@H]3O)[C@H]3COC(=O)[C@H]23)OCO4)cc(OC)c1O` [ETOPOSIDE], the IC50 is 0.7 µM in series [1], 1.8 µM in series [2], 0.3 µM in series [3] and 0.3 µM in series [4].
Consider `O=C1C=C2C=C[C@@H]3C[C@@]2(O1)[C@H]1CCCCN31` [SECURININE], for which the IC50 in series [1] is over 10 µM; in series [2], over 10 µM; in [3] it was over 10 µM; in series [4], over 10 µM; in series [5] it was 1.1 µM. Moreover, the viability at 24 h, 20 µM in series [6] was 101%; in series [8], 102%. Moreover, in series [7], the Activity stood at 141.1%.
As to `CO[C@H]1CCN2O[C@@H]3C=CC4=CC(=O)O[C@]4(C3)[C@@H]2C1` [SECURINEGA AMAMINE D], the IC50 in [1] is over 10 µM; in series [2] it was over 10 µM; in [3] it was over 10 µM; in series [4] it was over 10 µM; in series [5], 23.9 µM. Also, in series [6], the viability at 24 h, 20 µM came to 86.5%.
As for `O=C1C=C2C=C[C@H]3C[C@]2(O1)[C@H]1CCCCN1O3`, the IC50 is over 10 µM in series [1]; over 10 µM in [2]; over 10 µM in series [3]; over 10 µM in series [4]; 12.1 µM in series [5]. Also, in [6], the viability at 24 h, 20 µM amounted to 96.7%.
